Screening data deposited in PubChem BioAssay by several laboratories.
Compounds with a hit are over-represented: about 2.5% of the library has one in this group of screens.
TRPC4 potent: TRPC4 (mouse) allosteric potentiation; HEK293 TRPC4beta/mu-opioid, DAMGO EC20, Fluo-4 Ca2+ flux; hits give high values; Q9QUQ5; 310,000 compounds, 0.42% hits; B-score at 10 µM;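 active = B-score of calcium response area above 5 SD of library B-scores, with initial fluorescence ratio within 5 SD of library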
Platelet DG rel: platelet dense granule release activity. human platelet-rich plasma, SFLLRN dense granule ATP release, luminescence. inhibition, %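 (compounds screened at 7.5 µM in platelet-rich plasma)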. 300,000 compounds, 0.22% hits;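 active = mean replicate score, as percent of positive control, at or above 50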
TRPC6 act: activators of mouse TRPC6 channel | HEK293-TRPC6 membrane potential dye fluorescence; hits give high values | B-score at 10 µM | 310,000 compounds, 0.13% hits | AID 2550;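 active = B-score of the integrated fluorescence ratio above library mean plus 3 SD, and starting fluorescence ratio within library mean plus 5 SD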;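 note: higher score means more depolarization so channel activation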
Target sequence (Q61143 whole entry, looked up): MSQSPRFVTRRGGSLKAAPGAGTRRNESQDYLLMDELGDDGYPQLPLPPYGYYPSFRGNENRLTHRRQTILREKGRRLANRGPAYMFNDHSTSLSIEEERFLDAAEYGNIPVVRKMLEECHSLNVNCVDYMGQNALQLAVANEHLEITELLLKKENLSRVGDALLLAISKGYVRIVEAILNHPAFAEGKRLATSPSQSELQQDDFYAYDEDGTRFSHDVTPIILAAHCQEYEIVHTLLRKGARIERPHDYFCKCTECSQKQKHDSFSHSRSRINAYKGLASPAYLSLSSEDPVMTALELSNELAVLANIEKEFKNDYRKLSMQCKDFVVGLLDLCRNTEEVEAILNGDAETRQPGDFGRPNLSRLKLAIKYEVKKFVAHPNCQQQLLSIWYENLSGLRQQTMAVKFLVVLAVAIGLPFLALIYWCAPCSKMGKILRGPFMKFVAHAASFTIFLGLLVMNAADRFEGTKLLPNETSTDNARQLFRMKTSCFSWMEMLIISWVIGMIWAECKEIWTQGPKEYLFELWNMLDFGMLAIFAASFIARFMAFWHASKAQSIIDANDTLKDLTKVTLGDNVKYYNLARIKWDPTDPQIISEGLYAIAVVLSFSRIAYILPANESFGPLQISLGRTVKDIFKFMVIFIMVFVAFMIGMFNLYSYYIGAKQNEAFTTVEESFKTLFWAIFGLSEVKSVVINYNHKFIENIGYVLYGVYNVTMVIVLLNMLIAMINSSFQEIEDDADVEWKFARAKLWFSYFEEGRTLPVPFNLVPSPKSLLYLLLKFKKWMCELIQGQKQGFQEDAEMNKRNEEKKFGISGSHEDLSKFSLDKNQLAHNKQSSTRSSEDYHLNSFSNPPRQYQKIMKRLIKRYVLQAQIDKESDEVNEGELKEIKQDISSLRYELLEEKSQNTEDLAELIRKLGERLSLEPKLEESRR
TRPC4 act: opens the mouse TRPC4 cation channel; Q9QUQ5; HEK293 TRPC4beta/mu-opioid, Fluo4 calcium fluorescence; hits give high values; B-score at 10 µM; 310,000 compounds, 0.49% hits; AID 2237;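 active = B-score above 5 SD of library B-scores, and initial fluorescence ratio not above library mean plus 5 SD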;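 note: positive B-score marks a calcium rise read as TRPC4 activation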
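Test system: HEK293 cells stably co-expressing mouse TRPC4beta and mu-opioid receptor | Schedule: Fluo4 dye loading 45 min at room temperature, 110 s recording | Measured by: Kinetic Fluo4 calcium fluorescence, 5 s baseline at 1 Hz | Evaluation: B score of integrated ratio | Controls: Buffer (low) and maximal DAMGO (high)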
TRPC6 inh: inhibitors of mouse TRPC6 channel | HEK293-TRPC6, membrane potential dye, ACh-evoked depolarization; hits give low values | B-score at 10 µM | 310,000 compounds, 1.1% hits;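 active = B-score under library mean minus 3 SD, initial fluorescence not abnormally high, positive integrated signal ratio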;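 note: B-score derived from integrated fluorescence ratio over the kinetic read; more negative B-score means stronger inhibition of depolarization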
TRPC4 inh: TRPC4 (mouse) channel inhibition; Q9QUQ5; HEK293 TRPC4beta/mu-opioid, DAMGO-evoked Fluo4 calcium flux; hits give low values; B-score at 10 µM; 300,000 compounds, 0.39% hits; AID 2247;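 active = B-score over 3 SD under the library average, no early fluorescence shift, positive overall ratio signal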
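Material: HEK293 cells with stable TRPC4beta plus mu-opioid receptor expression / Probe or stimulus: DAMGO in two steps, submaximal then maximal / Compound: single concentration per test compound / Technique: kinetic Fluo4 fluorescence imaging of calcium influx / Read-out: per-well B score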
Hits are given with their value.

For COc1ccc(S(=O)(=O)N2CCCC2)cc1C(=O)O the results were TRPC4 potent inactive, Platelet DG rel inactive, TRPC6 act inactive, TRPC4 act inactive, TRPC6 inh inactive and TRPC4 inh inactive.
Cc1cc(C)c2c(=O)n(CC(=O)NCCCN3CCN(c4ccccc4F)CC3)sc2n1 was read as TRPC4 potent inactive, Platelet DG rel inactive, TRPC6 act inactive, TRPC4 act inactive, TRPC6 inh inactive and TRPC4 inh -5.
Screening Cc1cc(/C=C(\C#N)C(=O)N2CCOCC2)c(C)n1C1CCCC1 returned TRPC4 potent inactive, Platelet DG rel inactive, TRPC6 act inactive, TRPC4 act inactive, TRPC6 inh inactive and TRPC4 inh inactive.
CN(C)c1nc(OCCNC(=O)COc2ccccc2Cl)nc(N(C)C)n1 was read as TRPC4 potent inactive, Platelet DG rel inactive, TRPC6 act inactive, TRPC4 act inactive, TRPC6 inh inactive and TRPC4 inh inactive.
Screening CCn1cc(-c2n[nH]c(=S)n2-c2ccc(C)cc2Br)c(=O)c2ccc(C)nc21 returned TRPC4 potent inactive, TRPC6 act inactive, TRPC4 act inactive, TRPC6 inh inactive and TRPC4 inh inactive.
For OCCNc1nc2ccccc2n1CCN1CCCCC1 the results were TRPC4 potent inactive, Platelet DG rel inactive, TRPC6 act inactive, TRPC4 act inactive, TRPC6 inh inactive and TRPC4 inh -6.
For COc1ccc(/C=N/NC(=O)CN2CCS(=O)(=O)CC2)cc1 the results were TRPC4 potent inactive, Platelet DG rel inactive, TRPC6 act inactive, TRPC4 act inactive, TRPC6 inh inactive and TRPC4 inh inactive.
Screening CCn1c(N2CCN(S(=O)(=O)c3ccccc3C(F)(F)F)CC2)nc2ccccc21 returned TRPC4 potent inactive, Platelet DG rel inactive, TRPC6 act inactive, TRPC4 act 119, TRPC6 inh inactive and TRPC4 inh inactive.
`CN1CCN(C(=O)c2cccc(S(=O)(=O)N3CCCCC3)c2)CC1` gave TRPC4 potent inactive, Platelet DG rel inactive, TRPC6 act inactive, TRPC4 act inactive, TRPC6 inh inactive and TRPC4 inh inactive.
Screening CCOc1cc(/C=N/NC(=O)c2ccc3c(c2)OCCO3)cc(Br)c1O returned TRPC4 potent inactive, Platelet DG rel inactive, TRPC6 act inactive, TRPC4 act inactive, TRPC6 inh inactive and TRPC4 inh inactive.
For Cc1ccc2oc(C(=O)N(Cc3ccccc3)C3CCS(=O)(=O)C3)c(C)c2c1 (configuration not stated) the results were TRPC4 potent inactive, Platelet DG rel inactive, TRPC6 act inactive, TRPC4 act 43, TRPC6 inh inactive and TRPC4 inh inactive.
`CC1(c2ccccc2)O[C@@H]2C[C@H]3[C@@H]4CCC5=CC(=O)C=C[C@]5(C)[C@@]4(F)[C@@H](O)C[C@]3(C)[C@]2(C(=O)CO)O1` (some centres not stated) gave TRPC4 potent 12, Platelet DG rel inactive, TRPC6 act inactive, TRPC4 act inactive, TRPC6 inh inactive and TRPC4 inh inactive.
Cc1ccc(-c2csc(N(CCCN3CCOCC3)C(=O)c3ccco3)n2)cc1 was read as TRPC4 potent inactive, Platelet DG rel inactive, TRPC6 act inactive, TRPC4 act inactive, TRPC6 inh inactive and TRPC4 inh inactive.
Screening CCN1C(=O)CSC1=NC12CC3CC(CC(C3)C1)C2 returned TRPC4 potent inactive, Platelet DG rel inactive, TRPC6 act inactive, TRPC4 act inactive, TRPC6 inh inactive and TRPC4 inh -5.
COc1ccccc1NC(=O)Nc1nc(CC(=O)Nc2cc(F)ccc2F)cs1 was read as TRPC4 potent inactive, Platelet DG rel inactive, TRPC6 act inactive, TRPC4 act inactive, TRPC6 inh inactive and TRPC4 inh inactive.
Cc1ccc2c(C)c(C(=O)N(Cc3cccs3)C3CCS(=O)(=O)C3)oc2c1 (configuration not stated) was read as TRPC4 potent inactive, TRPC6 act inactive, TRPC4 act 61, TRPC6 inh inactive and TRPC4 inh inactive.
`O=C(Nc1nc(-c2ccccn2)cs1)c1cccc(-n2cnnn2)c1` gave TRPC4 potent 13, Platelet DG rel inactive, TRPC6 act inactive, TRPC4 act inactive, TRPC6 inh inactive and TRPC4 inh inactive.
Screening COc1ccccc1CCC(=O)N(C)C1CCCN(Cc2ccccc2F)C1 (configuration not stated) returned TRPC4 potent inactive, Platelet DG rel inactive, TRPC6 act inactive, TRPC4 act inactive, TRPC6 inh inactive and TRPC4 inh inactive.
Screening COc1cccc(-c2c(C#N)c(N)nc3c2c(C)nn3-c2ccccc2)c1O returned TRPC4 potent 15, Platelet DG rel inactive, TRPC6 act inactive, TRPC4 act inactive, TRPC6 inh inactive and TRPC4 inh inactive.
Screening O=C(Cn1c(NCCO)nc2ccccc21)c1ccccc1 returned TRPC4 potent inactive, Platelet DG rel inactive, TRPC6 act inactive, TRPC4 act inactive, TRPC6 inh inactive and TRPC4 inh inactive.
`Cc1nn(-c2nc3ccccc3[nH]2)c(=O)c2ccccc12` gave TRPC4 potent inactive, Platelet DG rel 81.0, TRPC6 act inactive, TRPC4 act inactive, TRPC6 inh inactive and TRPC4 inh inactive.
For CCn1c(NCc2cccs2)nc2ccccc21 the results were TRPC4 potent inactive, Platelet DG rel inactive, TRPC6 act inactive, TRPC4 act inactive, TRPC6 inh inactive and TRPC4 inh inactive.
`CCC/C=N/NC(=O)C1COc2ccccc2O1` (configuration not stated) gave TRPC4 potent inactive, Platelet DG rel inactive, TRPC6 act inactive, TRPC4 act inactive, TRPC6 inh inactive and TRPC4 inh inactive.
For Cc1ccccc1OCCNc1cc(N2CCNCC2)ccc1[N+](=O)[O-] the results were TRPC4 potent 14, Platelet DG rel inactive, TRPC6 act inactive, TRPC4 act inactive, TRPC6 inh -7.94 and TRPC4 inh inactive.
For CCN1C(=O)C(=O)N(CC(=O)c2[nH]c(C)c(C(C)=O)c2C)C1=O the results were TRPC4 potent inactive, Platelet DG rel inactive, TRPC6 act inactive, TRPC4 act inactive, TRPC6 inh inactive and TRPC4 inh inactive.
`CCCOc1ccc(C(=O)NNC(=S)NC(=O)CC)cc1` gave TRPC4 potent inactive, Platelet DG rel inactive, TRPC6 act inactive, TRPC4 act 46, TRPC6 inh inactive and TRPC4 inh inactive.
`COc1cccc(/C=N/Nc2ccc(C(=O)O)cc2)c1O` gave TRPC4 potent inactive, Platelet DG rel 95.3, TRPC6 act inactive, TRPC4 act inactive, TRPC6 inh inactive and TRPC4 inh inactive.
